From ChEMBL document CHEMBL1122187, “Synthesis and antiviral activity of certain carbamoylpyrrolopyrimidine and pyrazolopyrimidine nucleosides” (1982)

How the values were obtained:
Vero [1] = assay: Percentage plaque reduction was determined against rift valley fever(RVF) virus in african green monkey kidney (vero,V) at a conc of 100-250 ug/mL; format: functional, Chlorocebus sabaeus
Vero [2] = assay: Percentage plaque reduction was determined against rift valley fever(RVF) virus in african green monkey kidney (vero,V) at a conc of 25-100 ug/mL; format: functional, Chlorocebus sabaeus
Vero [3] = assay: Percentage plaque reduction was determined against Sandfly fever (SF) virus in african green monkey kidney (vero,V) at a conc of 100-250 ug/mL; format: functional, Chlorocebus sabaeus
Vero [4] = assay: Percentage plaque reduction was determined against Sandfly fever (SF) virus in african green monkey kidney (vero,V) at a conc of 25-100 ug/mL; format: functional, Chlorocebus sabaeus
Vero [5] = assay: Percentage plaque reduction was determined against yellow fever(YF) virus in african green monkey kidney (vero,V); 61-90; format: functional, Chlorocebus sabaeus
Vero [6] = assay: In vitro antiviral activity against herpes simplex type 1 (HSV-1) virus was determined in african green monkey kidney (vero,V) expressed as virus rating.; format: functional, Chlorocebus sabaeus
Outline: (§1)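 Cell monolayers (18 h) infected with 320 TCID50 of virus. Compound was added within 15–30 min at half-log dilutions from 1000 to 1 μg/mL. After 72 h at 37 °C in 5% CO2, CPE was scored 0–4 by microscopy. VR = sum of (virus control − treated) scores, halved at partially toxic levels, divided by 10 × test cups per drug level.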

Vero [7] = assay: Percentage plaque reduction was determined against rift valley fever(RVF) virus in african green monkey kidney (vero,V) at a conc of 250-500 ug/mL; format: functional, Chlorocebus sabaeus
Vero [8] = assay: Percentage plaque reduction was determined against Sandfly fever (SF) virus in african green monkey kidney (vero,V) at a conc of 250-500 ug/mL; format: functional, Chlorocebus sabaeus
Vero [9] = assay: Percentage plaque reduction was determined against Sandfly fever (SF) virus in african green monkey kidney (vero,V) at a conc of <25 ug/mL; format: functional, Chlorocebus sabaeus
Vero [10] = assay: Percentage plaque reduction was determined against pichinde(PICH) virus in african green monkey kidney (vero,V); format: functional, Chlorocebus sabaeus
Outline: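 Infected Vero 24-well monolayers: virus adsorbed 1 h at 37 °C, then overlaid with agar holding dilutions of compound and incubated again at 37 °C with CO₂. Plaques were stained with crystal violet and counted. Inhibition was scored as % plaque reduction bands (10-30%, 31-60%, 61-90%), each tied to a drug concentration range.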

Vero [11] = assay: Percentage plaque reduction was determined against rift valley fever(RVF) virus in african green monkey kidney (vero,V) at a conc of <25 ug/mL; format: functional, Chlorocebus sabaeus
Vero [12] = assay: Percentage plaque reduction was determined against venezuelan equine encephalitis (VEE) virus in african green monkey kidney (vero,V) at a conc of <25 ug/mL; format: functional, Chlorocebus sabaeus
Vero [13] = assay: In vitro antiviral activity against parainfluenza type 3(para 3) virus was determined in african green monkey kidney (vero,V) expressed as virus rating.; format: functional, Chlorocebus sabaeus; outline: as §1
Vero [14] = assay: In vitro antiviral activity against vaccinia(VV) virus was determined in african green monkey kidney (vero,V) expressed as virus rating.; format: functional, Chlorocebus sabaeus; outline: as §1
Vero [15] = assay: Percentage plaque reduction was determined against venezuelan equine encephalitis (VEE) virus in african green monkey kidney (vero,V) at a conc of 100-250 ug/mL; format: functional, Chlorocebus sabaeus
Vero [16] = assay: Percentage plaque reduction was determined against venezuelan equine encephalitis (VEE) virus in african green monkey kidney (vero,V) at a conc of 25-100 ug/mL; format: functional, Chlorocebus sabaeus
Vero [17] = assay: Percentage plaque reduction was determined against venezuelan equine encephalitis (VEE) virus in african green monkey kidney (vero,V) at a conc of 250-500 ug/mL; format: functional, Chlorocebus sabaeus
HEp-2 [18] = assay: In vitro antiviral activity against herpes simplex type 1 (HSV-1) virus was determined in human laryngeal epithelioma (HEp-2,H)expressed as virus rating. Toxic level(100 ug/mL); format: functional; outline: as §1
HEp-2 [19] = assay: In vitro antiviral activity against vaccinia(VV) virus was determined in human laryngeal epithelioma (HEp-2,H)expressed as virus rating. Toxic level(100 ug/mL); format: functional; outline: as §1
Vero [20] = assay: In vitro antiviral activity against vaccinia(VV) virus was determined in african green monkey kidney (vero,V) expressed as virus rating. Toxic level(>1000 ug/mL); format: functional, Chlorocebus sabaeus; outline: as §1
Vero [21] = assay: In vitro antiviral activity against herpes simplex type 1 (HSV-1) virus was determined in african green monkey kidney (vero,V) expressed as virus rating. Toxic level(>1000 ug/mL); format: functional, Chlorocebus sabaeus; outline: as §1
Vero [22] = assay: In vitro antiviral activity against parainfluenza type 3(para 3) virus was determined in african green monkey kidney (vero,V) expressed as virus rating. Toxic level(>1000 ug/mL); format: functional, Chlorocebus sabaeus; outline: as §1
HEp-2 [23] = assay: In vitro antiviral activity against parainfluenza type 3 (para3) virus was determined in human laryngeal epithelioma (HEp-2,H)expressed as virus rating. Toxic level(100 ug/mL); format: functional; outline: as §1
HEp-2 [24] = assay: In vitro antiviral activity against herpes simplex type 1 (HSV-1) virus was determined in human laryngeal epithelioma (HEp-2,H)expressed as virus rating. Toxic level(320 ug/mL); format: functional; outline: as §1
HEp-2 [25] = assay: In vitro antiviral activity against parainfluenza type 3 (para 3) virus was determined in human laryngeal epithelioma (HEp-2,H)expressed as virus rating. Toxic level(320 ug/mL); format: functional; outline: as §1
HEp-2 [26] = assay: In vitro antiviral activity against vaccinia(VV) virus was determined in human laryngeal epithelioma (HEp-2,H)expressed as virus rating. Toxic level(320 ug/mL); format: functional; outline: as §1
HEp-2 [27] = assay: In vitro antiviral activity against parainfluenza type 3(para 3) virus was determined in human laryngeal epithelioma (HEp-2,H)expressed as virus rating. Toxic level(100 ug/mL); format: functional; outline: as §1
Vero [28] = assay: In vitro antiviral activity against vaccinia(VV) virus was determined in african green monkey kidney (vero,V) expressed as virus rating. Toxic level(100 ug/mL); format: functional, Chlorocebus sabaeus; outline: as §1
Vero [29] = assay: In vitro antiviral activity against parainfluenza type 3(para 3) virus was determined in african green monkey kidney (vero,V) expressed as virus rating. Toxic level(100 ug/mL); format: functional, Chlorocebus sabaeus; outline: as §1
Vero [30] = assay: In vitro antiviral activity against herpes simplex type 1 (HSV-1) virus was determined in african green monkey kidney (vero,V) expressed as virus rating. Toxic level(100 ug/mL); format: functional, Chlorocebus sabaeus; outline: as §1

CSc1ncnc2c([C@@H]3O[C@H](COC(C)=O)[C@@H](OC(C)=O)[C@H]3OC(C)=O)n[nH]c12
Plaque reduction (Vero [1]): 0%
Plaque reduction (Vero [2]): 0%
Plaque reduction (Vero [3]): 0%
Plaque reduction (Vero [4]): 0%
Plaque reduction (Vero [5]): 61%
Virus rating (Vero [6]): 0.6
Plaque reduction (Vero [7]): 0%
Plaque reduction (Vero [8]): 0%
Plaque reduction (Vero [9]): 0%
Plaque reduction (Vero [10]): 0%
Plaque reduction (Vero [11]): 0%
Plaque reduction (Vero [12]): 0%
Virus rating (Vero [13]): 1
Virus rating (Vero [14]): 1.2
Plaque reduction (Vero [15]): 0%
Plaque reduction (Vero [16]): 0%
Plaque reduction (Vero [17]): 0%

CSc1ncnc2c1ccn2[C@@H]1O[C@H](CO)[C@@H](O)[C@H]1O
Virus rating (HEp-2 [18]): 1.3
Virus rating (HEp-2 [19]): 1.4
Virus rating (Vero [20]): 1
Virus rating (Vero [21]): 0.5
Virus rating (Vero [22]): 0.9
Virus rating (HEp-2 [23]): 1.5

NC(=O)c1ncnc2c1cnn2C1O[C@H](CO)[C@@H](O)[C@H]1O (stereo not given in full)
Virus rating (HEp-2 [24]): 0
Virus rating (HEp-2 [25]): 0
Virus rating (HEp-2 [26]): 0.2
Virus rating (Vero [20]): 0
Virus rating (Vero [21]): 0
Virus rating (Vero [22]): 0

NC(=O)c1ncnc2c([C@@H]3O[C@H](CO)[C@@H](O)[C@H]3O)n[nH]c12
Virus rating (HEp-2 [18]): 0
Virus rating (HEp-2 [27]): 0.4
Virus rating (HEp-2 [19]): 0.8
Virus rating (Vero [28]): 0.6
Virus rating (Vero [29]): 0
Virus rating (Vero [30]): 0
